In ChEMBL document CHEMBL1147356, “Structure and stereochemistry of pectinolides A-C, novel antimicrobial and cytotoxic 5,6-dihydro-alpha-pyrones from Hyptis pectinata” (1993):
In brackets after ≈: the same amount, converted by molar mass. Activity calls are given as the source filed them. The calls are words filed in the database; no cut-off is given here.

Columns and labels:
Candida albicans [1] = assay: Antifungal activity against Candida albicans ATCC 10231 at < 100 ug/ml after 24 hrs at 25 degC by agar hole-plate diffusion assay; type: functional, organism-based
Bacillus subtilis [2] = assay: Antibacterial activity against Bacillus subtilis ATCC 6633 at 1 mg/ml after 24 hrs at 37 degC by agar hole-plate diffusion assay; type: functional; settings: ATCC 6633, 24 h, read-out: IZ
Outline: (§1)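 Agar hole-plate diffusion. Agar plates (15 ml) seeded with 1 ml overnight broth culture (10⁶ bacteria/ml); 11 mm holes filled with 100 μl of pure compound at 1 mg/ml. Streptomycin sulfate (1 mg/ml) as positive control. Duplicate per organism, 24 h at 37°. Inhibition zone diameters measured.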

Staphylococcus aureus [3] = assay: Antibacterial activity against Staphylococcus aureus ATCC 6538 at 1 mg/ml after 24 hrs at 37 degC by agar hole-plate diffusion assay; type: functional; settings: ATCC 6538, 24 h, read-out: IZ; outline: as §1
Escherichia coli [4] = assay: Antibacterial activity against Escherichia coli ATCC 8739 at < 100 ug/ml after 24 hrs at 37 degC by agar hole-plate diffusion assay; type: functional, organism-based
Pseudomonas aeruginosa [5] = assay: Antibacterial activity against Pseudomonas aeruginosa ATCC 9027 at < 100 ug/ml after 24 hrs at 37 degC by agar hole-plate diffusion assay; type: functional, organism-based
Bacillus subtilis [6] = assay: Antibacterial activity against Bacillus subtilis ATCC 6633 after overnight incubation at 37 degC by twofold serial dilution technique; type: functional
Outline: (§2)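 Twofold broth dilution MIC. Sample at 1 mg/ml in MeOH-H2O (1:1), 0.5 ml added to 4.5 ml nutrient broth, then doubling dilutions from 100 to 0.2 μg/ml. Each tube inoculated to 10⁶ organisms/ml final. Duplicate per organism, with solvent and streptomycin control broths.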

Staphylococcus aureus [7] = assay: Antibacterial activity against Staphylococcus aureus ATCC 6538 after overnight incubation at 37 degC by twofold serial dilution technique; type: functional; outline: as §2
Escherichia coli [8] = assay: Antibacterial activity against Escherichia coli ATCC 8739 by agar diffusion technique; type: functional
Pseudomonas aeruginosa [9] = assay: Antibacterial activity against Pseudomonas aeruginosa ATCC 9027 by agar diffusion technique; type: functional
Candida albicans [10] = assay: Antifungal activity against Candida albicans ATCC 10231 by agar diffusion technique; type: functional
[11] = Cytotoxicity against human BC1 cells after 72 hrs by sulforhodamine B assay; type: functional; settings: BC1, 72 h, read-out: ED50 (the source's name)
Outline: (§3)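 Log-phase cells treated with five sample concentrations (20.0–0.032 μg/ml) in DMSO for 72 h at 37°, 5% CO₂, 100% humidity. Sulforhodamine B staining quantified cells per well; results given as ED50.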

HT-1080 = assay: Cytotoxicity against human HT1080 cells after 48 hrs by sulforhodamine B assay; type: functional; settings: HT-1080, 48 h, read-out: ED50 (the source's name)
Outline: (§4)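 Log-phase cells exposed to five concentrations (20.0–0.032 μg/ml) of sample in DMSO for 48 h at 37°, 5% CO₂, 100% humidity. Cell quantity per well determined by sulforhodamine B staining; ED50 reported.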

[12] = Cytotoxicity against human LUC1 cells after 48 hrs by sulforhodamine B assay; type: functional; settings: LUC1, 48 h, read-out: ED50 (the source's name); outline: as §4
SK-MEL-2 = assay: Cytotoxicity against human SK-MEL-2 cells after 72 hrs by sulforhodamine B assay; type: functional; settings: SK-MEL-2, 72 h, read-out: ED50 (the source's name); outline: as §3
KB = assay: Cytotoxicity against human KB cells after 72 hrs by sulforhodamine B assay; type: functional; settings: read-out: ED50 (the source's name); outline: as §3
[13] = Cytotoxicity against vinblastine-resistant human KBV1 cells after 72 hrs by sulforhodamine B assay; type: functional; settings: KB-V1, 72 h, read-out: ED50 (the source's name); outline: as §3
P388 = assay: Cytotoxicity against mouse P388 cells after 48 hrs by sulforhodamine B assay; type: functional; settings: P388, 48 h, read-out: ED50 (the source's name); outline: as §4
A-431 = assay: Cytotoxicity against human A431 cells after 72 hrs by sulforhodamine B assay; type: functional; settings: A-431, 72 h, read-out: ED50 (the source's name); outline: as §3
LNCaP = assay: Cytotoxicity against human LNCAP cells after 72 hrs by sulforhodamine B assay; type: functional; settings: read-out: ED50 (the source's name); outline: as §3
ZR-75-1 = assay: Cytotoxicity against human ZR-75-1 cells after 72 hrs by sulforhodamine B assay; type: functional; settings: ZR-75-1, 72 h, read-out: ED50 (the source's name); outline: as §3
Bacillus subtilis [14] = assay: Antibacterial activity against Bacillus subtilis ATCC 6633 at < 100 ug/ml after 24 hrs at 37 degC by agar hole-plate diffusion assay; type: functional, organism-based
Staphylococcus aureus [15] = assay: Antibacterial activity against Staphylococcus aureus ATCC 6538 at < 100 ug/ml after 24 hrs at 37 degC by agar hole-plate diffusion assay; type: functional, organism-based
[16] = Cytotoxicity against human Col2 cells after 72 hrs by sulforhodamine B assay; settings: Col2, 72 h, read-out: ED50 (the source's name)

Compound	zone of inhibition at 1000 µg/mL (Bacillus subtilis [2]) [mm]	zone of inhibition at 1000 µg/mL (Staphylococcus aureus [3]) [mm]	Activity (Escherichia coli [4])	Activity (Pseudomonas aeruginosa [5])	Activity (Candida albicans [1])	MIC (Bacillus subtilis [6]) [µg/mL]	MIC (Staphylococcus aureus [7]) [µg/mL]	MIC (Escherichia coli [8]) [µg/mL]	MIC (Pseudomonas aeruginosa [9]) [µg/mL]	MIC (Candida albicans [10]) [µg/mL]	EC50 [11] [µg/mL]	EC50 (HT-1080) [µg/mL]	EC50 [12] [µg/mL]	EC50 (SK-MEL-2) [µg/mL]	EC50 (KB) [µg/mL]	EC50 [13] [µg/mL]	EC50 (P388) [µg/mL]	EC50 (A-431) [µg/mL]	EC50 (LNCaP) [µg/mL]	EC50 (ZR-75-1) [µg/mL]	further results
NYSTATIN																					inhibition zone (IZ) (Candida albicans [1]): 7 mm
CCCC[C@H](OC(C)=O)[C@@H](OC(C)=O)[C@H](OC(C)=O)[C@@H]1OC(=O)C=C[C@@H]1OC(C)=O	5	4	inactive	inactive	inactive	50 (≈ 117 µM)	100 (≈ 233 µM)	300 (≈ 700 µM)	200 (≈ 467 µM)	500 (≈ 1170 µM)	7 (≈ 16.3 µM)	8.4 (≈ 19.6 µM)	7.6 (≈ 17.7 µM)	4.5 (≈ 10.5 µM)	4.4 (≈ 10.3 µM)	6.3 (≈ 14.7 µM)	0.4 (≈ 0.934 µM)	2.6 (≈ 6.07 µM)	1.9 (≈ 4.43 µM)	7.8 (≈ 18.2 µM)	
CC(=O)O[C@@H](C)[C@@H](/C=C/[C@@H]1O[C@@H]1[C@H]1CC=CC(=O)O1)OC(C)=O											4.8 (≈ 14.8 µM)	5.7 (≈ 17.6 µM)	3.3 (≈ 10.2 µM)	4.1 (≈ 12.6 µM)	2.9 (≈ 8.94 µM)	3.4 (≈ 10.5 µM)	0.4 (≈ 1.23 µM)	1.9 (≈ 5.86 µM)	1.8 (≈ 5.55 µM)	4.7 (≈ 14.5 µM)	Activity (Bacillus subtilis [14]): inactive; Activity (Staphylococcus aureus [15]): inactive
CCCC[C@H](O)/C=C\[C@@H]1OC(=O)C=C[C@@H]1OC(C)=O [PECTINOLIDE B]	6	4	inactive	inactive	inactive	25 (≈ 93.2 µM)	100 (≈ 373 µM)	300 (≈ 1120 µM)	300 (≈ 1120 µM)	300 (≈ 1120 µM)	2.5 (≈ 9.32 µM)	2.3 (≈ 8.57 µM)	3.8 (≈ 14.2 µM)	2.2 (≈ 8.2 µM)	1.4 (≈ 5.22 µM)	2 (≈ 7.45 µM)	0.1 (≈ 0.373 µM)	0.6 (≈ 2.24 µM)	0.9 (≈ 3.35 µM)	1.6 (≈ 5.96 µM)	EC50 [16]: 1.1 µg/mL (≈ 4.1 µM)
CCCC[C@@H](/C=C\[C@@H]1OC(=O)C=C[C@@H]1O)OC(C)=O [PECTINOLIDE C]	8	4	inactive	inactive	inactive	12.5 (≈ 46.6 µM)	100 (≈ 373 µM)	> 500	> 500	> 500	2 (≈ 7.45 µM)	1.8 (≈ 6.71 µM)	2.3 (≈ 8.57 µM)	3.3 (≈ 12.3 µM)	1.7 (≈ 6.34 µM)	3.2 (≈ 11.9 µM)	2.2 (≈ 8.2 µM)	0.8 (≈ 2.98 µM)	0.8 (≈ 2.98 µM)	1.9 (≈ 7.08 µM)	EC50 [16]: 1.6 µg/mL (≈ 5.96 µM)
CCCC[C@@H](/C=C\[C@@H]1OC(=O)C[C@@H](OC)[C@@H]1O)OC(C)=O			inactive	inactive	inactive	> 100	> 100	> 500	> 500	> 500	> 20	> 20	> 20	> 20	> 20	> 20	> 5	> 20	> 20	> 20	Activity (Bacillus subtilis [14]): inactive
CCCC[C@H](OC(C)=O)[C@@H](O)[C@H](O)[C@@H]1OC(=O)C=C[C@@H]1OC(C)=O	7	4	inactive	inactive	inactive	50 (≈ 145 µM)	75 (≈ 218 µM)	300 (≈ 871 µM)	300 (≈ 871 µM)	200 (≈ 581 µM)	9.9 (≈ 28.7 µM)	6.7 (≈ 19.5 µM)	8.8 (≈ 25.6 µM)	6 (≈ 17.4 µM)	5.9 (≈ 17.1 µM)	> 20	0.5 (≈ 1.45 µM)	4.5 (≈ 13.1 µM)	4.5 (≈ 13.1 µM)	6.2 (≈ 18 µM)	EC50 [16]: 5.1 µg/mL (≈ 14.8 µM)
CCCC[C@@H](/C=C\[C@@H]1OC(=O)C=C[C@@H]1OC(C)=O)OC(C)=O [PECTINOLIDE A]	10	8	inactive	inactive	inactive	6.25 (≈ 20.1 µM)	12.5 (≈ 40.3 µM)	200 (≈ 644 µM)	200 (≈ 644 µM)	250 (≈ 806 µM)	1 (≈ 3.22 µM)	1.7 (≈ 5.48 µM)	0.9 (≈ 2.9 µM)	0.7 (≈ 2.26 µM)	1.8 (≈ 5.8 µM)	1.8 (≈ 5.8 µM)	0.9 (≈ 2.9 µM)	1.4 (≈ 4.51 µM)	0.7 (≈ 2.26 µM)	3.6 (≈ 11.6 µM)	EC50 [16]: 1 µg/mL (≈ 3.22 µM)
CCCC[C@H](OC(C)=O)[C@@H](OC(C)=O)[C@H](OC(C)=O)[C@H]1CC=CC(=O)O1 [BORONOLIDE]											2.8 (≈ 7.56 µM)	4.5 (≈ 12.1 µM)	3.9 (≈ 10.5 µM)	3.3 (≈ 8.91 µM)	4 (≈ 10.8 µM)	8.6 (≈ 23.2 µM)	1 (≈ 2.7 µM)	6.5 (≈ 17.5 µM)	3.2 (≈ 8.64 µM)	8.7 (≈ 23.5 µM)	Activity (Bacillus subtilis [14]): inactive; Activity (Staphylococcus aureus [15]): inactive
CCCC[C@H](OC(=O)CCl)[C@@H](OC(C)=O)[C@H](OC(C)=O)[C@@H]1OC(=O)C=C[C@@H]1OC(C)=O	7	5	inactive	inactive	inactive	50 (≈ 108 µM)	75 (≈ 162 µM)	300 (≈ 648 µM)	300 (≈ 648 µM)	200 (≈ 432 µM)											
CC(=O)O[C@H](/C=C\[C@H]1CC=CC(=O)O1)C[C@@H](OC(C)=O)[C@H](C)OC(C)=O [HYPTOLIDE]	5		inactive	inactive	inactive	100 (≈ 271 µM)	> 100	> 500	> 500	> 500	2.4 (≈ 6.51 µM)	9.6 (≈ 26.1 µM)	4.9 (≈ 13.3 µM)	12.2 (≈ 33.1 µM)	3.6 (≈ 9.77 µM)	4.5 (≈ 12.2 µM)	1.6 (≈ 4.34 µM)	3.7 (≈ 10 µM)	7.5 (≈ 20.4 µM)	6.4 (≈ 17.4 µM)	Activity (Bacillus subtilis [14]): inactive; Activity (Staphylococcus aureus [15]): inactive
CN[C@@H]1[C@H](O[C@H]2[C@H](O[C@H]3[C@H](O)[C@@H](O)[C@H](N=C(N)N)[C@@H](O)[C@@H]3N=C(N)N)O[C@@H](C)[C@]2(O)C=O)O[C@@H](CO)[C@H](O)[C@H]1O.CN[C@@H]1[C@H](O[C@H]2[C@H](O[C@H]3[C@H](O)[C@@H](O)[C@H](N=C(N)N)[C@@H](O)[C@@H]3N=C(N)N)O[C@@H](C)[C@]2(O)C=O)O[C@@H](CO)[C@H](O)[C@H]1O.O=S(=O)(O)O.O=S(=O)(O)O.O=S(=O)(O)O [STREPTOMYCIN SULFATE]	13	9				3.12	6.25														
